Assay results: ChEMBL document CHEMBL2034859, “Simple, fast and efficient synthesis of β-keto esters from the esters of heteroaryl compounds, its antimicrobial study and cytotoxicity towards various cancer cell lines” (Bioorg Med Chem Lett, 2012)
≈ marks a conversion by molar mass, not a printed value.

Tests used:
[1] = tested on: PANC-1; assay: Cytotoxicity against human PANC1 cells at 10 uM after 48 hrs by WST-1 assay; assay type: functional
In short: (§1)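 Cells from ATCC, grown in DMEM with 10% heat-inactivated FBS at 37 °C in humidified 5% CO2. Log-phase cells seeded at 5 × 10^3 cells/well and left to recover overnight, then exposed to varying compound concentrations for 48 h. Controls received medium with 0.2% DMSO vehicle. CCK-8 ([…]) reagent added at 5 µL/well for 2 h, then absorbance read.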

[2] = tested on: ACHN; assay: Cytotoxicity against human ACHN cells at 10 uM after 48 hrs by WST-1 assay; assay type: functional
In short: (§2)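 Cells from ATCC were grown in DMEM with 10% heat-inactivated FBS at 37 °C in 5% CO2. Log-phase cells were seeded at 5 × 10^3 per well and left to recover overnight. They were then exposed to a range of compound concentrations for 48 h, with 0.2% DMSO as the vehicle control. CCK-8 (WST) reagent was added for 2 h and absorbance was measured.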

[3] = tested on: HCT-116; assay: Cytotoxicity against human HCT116 cells at 10 uM after 48 hrs by WST-1 assay; assay type: functional; in short: as §2
[4] = tested on: NCI-H460; assay: Cytotoxicity against human NCI-H460 cells at 10 uM after 48 hrs by WST-1 assay; assay type: functional; in short: as §1
[5] = tested on: Calu-1; assay: Cytotoxicity against human Calu1 cells at 10 uM after 48 hrs by WST-1 assay; assay type: functional; in short: as §2
[6] = tested on: Escherichia coli; assay: Antibacterial activity against Escherichia coli ATCC 25922 after 24 hrs by disc diffusion method; assay type: functional
In short: (§3)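 Disc diffusion susceptibility test. The Klebsiella pneumoniae strain was a recultured isolate, not an ATCC stock.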

[7] = tested on: Escherichia coli; assay: Antibacterial activity against Escherichia coli ATCC 25922 after 24 hrs; assay type: functional; conditions: ATCC 25922, 24 h
[8] = tested on: Staphylococcus aureus; assay: Antibacterial activity against Staphylococcus aureus ATCC 25923 after 24 hrs by disc diffusion method; assay type: functional; in short: as §3
[9] = tested on: Talaromyces marneffei; assay: Antifungal activity against Penicillium marneffei after 3 to 4 days; assay type: functional
[10] = tested on: Pseudomonas aeruginosa; assay: Antibacterial activity against Pseudomonas aeruginosa ATCC 27853 after 24 hrs by disc diffusion method; assay type: functional; in short: as §3
[11] = tested on: Staphylococcus aureus; assay: Antibacterial activity against Staphylococcus aureus ATCC 25923 after 24 hrs; assay type: functional; conditions: ATCC 25923, 24 h
[12] = tested on: Talaromyces marneffei; assay: Antifungal activity against Penicillium marneffei after 3 to 4 days by disc diffusion method; assay type: functional
[13] = tested on: Klebsiella pneumoniae; assay: Antibacterial activity against Klebsiella pneumoniae after 24 hrs; assay type: functional
[14] = tested on: Aspergillus fumigatus; assay: Antifungal activity against Aspergillus fumigatus NCIM 902 after 3 to 4 days by disc diffusion method; assay type: functional
[15] = tested on: Aspergillus flavus; assay: Antifungal activity against Aspergillus flavus NCIM 524 after 3 to 4 days; assay type: functional
[16] = tested on: Aspergillus fumigatus; assay: Antifungal activity against Aspergillus fumigatus NCIM 902 after 3 to 4 days; assay type: functional
In short: (§4)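 Compounds were dissolved in DMSO and tested by serial plate dilution. Activity was read as the diameter of the inhibition zone, with ciclopiroxolamine as the reference standard. Penicillium marneffei and Trichophyton mentagrophytes were recultured isolates.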

[17] = tested on: Trichophyton mentagrophytes; assay: Antifungal activity against Trichophyton mentagrophytes after 3 to 4 days; assay type: functional; in short: as §4
[18] = tested on: Aspergillus flavus; assay: Antifungal activity against Aspergillus flavus NCIM 524 after 3 to 4 days by serial plate dilution method
[19] = tested on: Klebsiella pneumoniae; assay: Antibacterial activity against Klebsiella pneumoniae after 24 hrs by disc diffusion method; assay type: functional; in short: as §3
[20] = tested on: Pseudomonas aeruginosa; assay: Antibacterial activity against Pseudomonas aeruginosa ATCC 27853 after 24 hrs; assay type: functional; conditions: ATCC 27853, 24 h
[21] = tested on: Trichophyton mentagrophytes; assay: Antifungal activity against Trichophyton mentagrophytes after 3 to 4 days by disc diffusion method; assay type: functional
[22] = tested on: NCI-H460; assay: Cytotoxicity against human NCI-H460 cells at 1000 nM after 48 hrs by WST-1 assay; assay type: functional; in short: as §1
[23] = tested on: Calu-1; assay: Cytotoxicity against human Calu1 cells at 1000 nM after 48 hrs by WST-1 assay; assay type: functional; in short: as §2
[24] = tested on: HCT-116; assay: Cytotoxicity against human HCT116 cells at 1000 nM after 48 hrs by WST-1 assay; assay type: functional; in short: as §2
[25] = tested on: PANC-1; assay: Cytotoxicity against human PANC1 cells at 1000 nM after 48 hrs by WST-1 assay; assay type: functional; in short: as §1
[26] = tested on: ACHN; assay: Cytotoxicity against human ACHN cells at 1000 nM after 48 hrs by WST-1 assay; assay type: functional; in short: as §2

MIC [7] [µg/mL]	MIC [9] [µg/mL]	MIC [11] [µg/mL]	MIC [13] [µg/mL]	MIC [15] [µg/mL]	MIC [16] [µg/mL]	MIC [17] [µg/mL]	MIC [20] [µg/mL]	SMILES	Activity [1] [%]	Activity [2] [%]	Activity [3] [%]	Activity [4] [%]	Activity [5] [%]	inhibition zone (IZ) [6] [mm]	inhibition zone (IZ) [8] [mm]	inhibition zone (IZ) [10] [mm]	inhibition zone (IZ) [12] [mm]	inhibition zone (IZ) [14] [mm]	inhibition zone (IZ) [18] [mm]	inhibition zone (IZ) [19] [mm]	other results
–	–	–	–	–	–	–	–	CCOC(=O)CC(=O)c1cnc2ccccc2c1	26	20	28	20	23	–	–	–	–	–	–	–	–
6.25 (≈ 19 µM)	12.5 (≈ 38.1 µM)	6.25 (≈ 19 µM)	6.25 (≈ 19 µM)	12.5 (≈ 38.1 µM)	12.5 (≈ 38.1 µM)	12.5 (≈ 38.1 µM)	6.25 (≈ 19 µM)	CCOC(=O)CC(=O)c1cccc2sc(Br)nc12	27	31	39	14	19	22	21	22	17	18	19	23	inhibition zone (IZ) [21]: 17 mm
–	–	–	–	–	–	–	–	CCOC(=O)CC(=O)c1sc(Cl)nc1C	29	37	48	24	32	–	–	–	–	–	–	–	–
–	–	–	–	–	–	–	–	CCOC(=O)CC(=O)c1cnccn1	27	34	30	20	16	–	–	–	–	–	–	–	–
–	–	–	–	–	–	–	–	CCOC(=O)CC(=O)c1ccncn1	35	15	20	13	12	–	–	–	–	–	–	–	–
6.25 (≈ 25.7 µM)	12.5 (≈ 51.4 µM)	6.25 (≈ 25.7 µM)	6.25 (≈ 25.7 µM)	12.5 (≈ 51.4 µM)	12.5 (≈ 51.4 µM)	12.5 (≈ 51.4 µM)	6.25 (≈ 25.7 µM)	CCOC(=O)CC(=O)c1nccc2ccccc12	35	30	26	34	30	19	22	20	18	18	15	22	inhibition zone (IZ) [21]: 17 mm
6.25 (≈ 27.3 µM)	6.25 (≈ 27.3 µM)	6.25 (≈ 27.3 µM)	6.25 (≈ 27.3 µM)	6.25 (≈ 27.3 µM)	6.25 (≈ 27.3 µM)	6.25 (≈ 27.3 µM)	6.25 (≈ 27.3 µM)	CCOC(=O)CC(=O)c1cnc(Cl)cn1	14	30	40	34	31	24	23	21	24	26	22	20	inhibition zone (IZ) [21]: 25 mm
12.5 (≈ 51.4 µM)	6.25 (≈ 25.7 µM)	12.5 (≈ 51.4 µM)	12.5 (≈ 51.4 µM)	6.25 (≈ 25.7 µM)	6.25 (≈ 25.7 µM)	6.25 (≈ 25.7 µM)	12.5 (≈ 51.4 µM)	CCOC(=O)CC(=O)c1cc2ccccc2cn1	23	30	29	17	21	19	16	22	25	23	27	23	inhibition zone (IZ) [21]: 23 mm
–	–	–	–	–	–	–	–	CCOC(=O)CC(=O)c1nccn1C	35	30	11	14	30	–	–	–	–	–	–	–	–
–	–	–	–	–	–	–	–	CCOC(=O)CC(=O)c1cccnc1	35	30	30	19	30	–	–	–	–	–	–	–	–
–	–	–	–	–	–	–	–	CCOC(=O)CC(=O)c1ccncc1	10	31	39	10	12	–	–	–	–	–	–	–	–
–	–	–	–	–	–	–	–	CCOC(=O)CC(=O)c1cn(C(=O)OC(C)(C)C)c2ccccc12	23	30	33	39	20	–	–	–	–	–	–	–	–
6.25 (≈ 32.2 µM)	12.5 (≈ 64.4 µM)	6.25 (≈ 32.2 µM)	6.25 (≈ 32.2 µM)	12.5 (≈ 64.4 µM)	12.5 (≈ 64.4 µM)	12.5 (≈ 64.4 µM)	6.25 (≈ 32.2 µM)	CCOC(=O)CC(=O)c1ncccn1	37	10	23	20	17	24	22	22	17	25	22	23	inhibition zone (IZ) [21]: 18 mm
–	–	–	–	–	–	–	–	CCOC(=O)CC(=O)c1nccn1CCOC	26	21	28	14	24	–	–	–	–	–	–	–	–
–	–	–	–	–	–	–	–	CCOC(=O)C(C)C(=O)c1nccc2ccccc12 (stereo unspecified)	30	25	24	19	20	–	–	–	–	–	–	–	–
–	–	–	–	–	–	–	–	CCOC(=O)CC(=O)c1ccccn1	27	25	21	36	22	–	–	–	–	–	–	–	–
–	–	–	–	–	–	–	–	CN1CC[C@H](c2c(O)cc(O)c3c(=O)cc(-c4ccccc4Cl)oc23)[C@H](O)C1 [ALVOCIDIB]	–	–	–	–	–	–	–	–	–	–	–	–	Activity [22]: 71%; Activity [23]: 88%; Activity [24]: 78%; Activity [25]: 74%; Activity [26]: 71%
–	6.25	–	–	3.12	6.25	3.12	–	Cc1cc(C2CCCCC2)n(O)c(=O)c1.NCCO [CICLOPIROX OLAMINE]	–	–	–	–	–	–	–	–	23	26	27	–	inhibition zone (IZ) [21]: 27 mm
–	–	–	–	–	–	–	–	Nc1ccn([C@@H]2O[C@H](CO)[C@@H](O)C2(F)F)c(=O)n1 [GEMCITABINE]	–	–	–	–	–	–	–	–	–	–	–	–	Activity [22]: 73%; Activity [23]: 71%; Activity [24]: 74%; Activity [25]: 79%; Activity [26]: 73%

SMILES	MIC [7] [µg/mL]	MIC [9] [µg/mL]	MIC [11] [µg/mL]	MIC [13] [µg/mL]	MIC [15] [µg/mL]	MIC [16] [µg/mL]	MIC [17] [µg/mL]	MIC [20] [µg/mL]	Activity [1] [%]	Activity [2] [%]	Activity [3] [%]	Activity [4] [%]	Activity [5] [%]	inhibition zone (IZ) [6] [mm]	inhibition zone (IZ) [8] [mm]	inhibition zone (IZ) [10] [mm]	inhibition zone (IZ) [12] [mm]	inhibition zone (IZ) [14] [mm]	inhibition zone (IZ) [18] [mm]	inhibition zone (IZ) [19] [mm]	other results
O=C(O)c1cn(C2CC2)c2cc(N3CCNCC3)c(F)cc2c1=O [CIPROFLOXACIN]	6.25 (≈ 18.9 µM)	–	6.25 (≈ 18.9 µM)	6.25 (≈ 18.9 µM)	–	–	–	6.25 (≈ 18.9 µM)	–	–	–	–	–	32	23	28	–	–	–	23	–
